Source: ChEMBL document CHEMBL1156793, “Identification, synthesis, and pharmacological evaluation of tetrahydroindazole based ligands as novel antituberculosis agents” (J Med Chem, 2010)
pIC50: −log10 of the molar value. Converted amounts (≈) assume the structure as drawn.

How the values were obtained:
[1] = Metabolic stability in mouse liver microsomes assessed as intrinsic clearance; assay type: ADME, Microsome
How it was run: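 Intrinsic clearance scaled up from the in vitro half-life in mouse liver microsomes. Microsomes at 0.5 mg/mL, compound at 1 μM, 1.0 mM NADPH, pH 7.4 phosphate buffer, 37 °C, in triplicate. Parent depletion followed over 30 min by LC-MS-MS.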

[2] = system: Mycobacterium tuberculosis; assay: Antimycobacterial activity against Mycobacterium tuberculosis H37Rv after 16 to 24 hrs by microplate alamar blue assay; assay type: functional
How it was run: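 M. tuberculosis H37Rv (ATCC 27294), 1 × 10^5 cfu/mL inoculum, in 7H12 medium with two-fold compound dilutions at 128 to 0.5 μM final (12.8 mM DMSO stocks). Incubated aerobically at 37 °C for 7 days, then Tween 80 plus Alamar blue added for 16-24 h. Fluorescence read at ex 530/em 590 nm. MIC = lowest concentration giving ≥90% reduction versus bacteria-only controls; average of two measurements.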

[3] = AUC in BALB/c mouse at 50 mg/kg, po; assay type: ADME, organism-based; design: dose 50 mg/kg, route oral; conditions: plasma
How it was run: (§1)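 Female BALB/c mice (20-22 g), groups of 12, single oral 50 mg/kg dose formulated in 5% NMP/95% PEG400. Retro-orbital blood sampled at 0, 0.5, 1, 2, 4, 8 and 24 h postdose. Plasma obtained by centrifugation, precipitated with three volumes acetonitrile containing internal standard. Parent quantified by LC-MS-MS. AUC over 0–24 h.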

[4] = Cmax in BALB/c mouse at 50 mg/kg, po; assay type: ADME, organism-based; design: dose 50 mg/kg, route oral; conditions: in vivo; how it was run: as §1
[5] = Metabolic stability in mouse liver microsomes assessed as hepatic clearance; assay type: ADME, Microsome
How it was run: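 Hepatic plasma clearance predicted from microsomal intrinsic clearance with the nonrestricted well-stirred liver model. Assumes protein binding is similar in blood and microsomes. Microsomal depletion run at 1 μM compound, 0.5 mg/mL mouse microsomes, 1.0 mM NADPH, 37 °C, in triplicate, measured by LC-MS-MS.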

[6] = Tmax in BALB/c mouse at 50 mg/kg, po; assay type: ADME, organism-based; design: dose 50 mg/kg, route oral; conditions: in vivo; how it was run: as §1
[7] = system: Vero; assay: Cytotoxicity against african green monkey Vero cells after 72 hrs; assay type: cell-based; conditions: Chlorocebus sabaeus
How it was run: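 Vero cells (CCL-81), 5 × 10^5 log-phase cells per well, exposed to geometric 3-fold dilutions in MEM with 10% FBS, 25 mM HEPES, 0.2% NaHCO3, 2 mM glutamine. DMSO ≤1% v/v final. Tested in duplicate at 37 °C, 5% CO2. Viability read after 72 h by CellTiter 96 aqueous (MTS) absorbance at 490 nm. IC50 from curve fitting.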

[8] = Metabolic stability in mouse liver microsomes assessed as half life; assay type: ADME, Microsome
How it was run: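 Mixture prewarmed 5 min, then started with 1.0 mM NADPH. Quenched with acetonitrile plus internal standard at 0, 5, 10, 15, 20 and 30 min. Parent measured by LC-MS-MS. No-NADPH controls.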

[9] = Selectivity index, ratio of IC50 for african green monkey Vero cells to MIC for Mycobacterium tuberculosis H37Rv ATCC 27294; assay type: functional
How it was run: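 The ratio takes the Vero (CCL-81) IC50 as numerator. Cells were exposed to geometric 3-fold dilutions (12.8 mM DMSO stocks, final DMSO ≤1% v/v) in MEM with 10% FBS, 25 mM HEPES and 2 mM glutamine, in duplicate. Culture was 72 h at 37 °C, 5% CO2. Viability was read by CellTiter 96 aqueous absorbance at 490 nm, and IC50 came from curve fitting. The denominator is the H37Rv MABA MIC.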

SMILES | MIC [2] [µM] | also measured
Cc1nonc1C(=O)NC1CCCc2c1cnn2-c1ccc(C(C)(C)C)cc1 (stereo not given) | 1.7 (≈ 0.645 µg/mL) | CLint scaled [1]: 200 mL/min/kg; AUC [3]: 3.6 µM·h; Cmax [4]: 1.5 µM; CLhep predicted [5]: 34 mL/min/kg; Tmax [6]: 30 min; pIC50 [7]: < 3.89; half-life [8]: 27 min; Ratio IC50 [9]: >75.3
Cc1nonc1C(=O)Nc1cccc2c1cnn2-c1ccc(C(C)(C)C)cc1 | > 128 | –
Cc1nonc1C(=O)NC1CCCc2c1cnn2-c1ccc(NC(=O)C(C)(C)C)cc1 (stereo not given) | 110 (≈ 46.5 µg/mL) | –
Cc1nonc1C(=O)NC1CCCc2c1cnn2-c1ccc(NC(=O)C(F)(F)F)cc1 (stereo not given) | 128 (≈ 55.4 µg/mL) | –
COC(=O)c1ccc(C(=O)NC2CCCc3c2cnn3-c2ccc(C(C)(C)C)cc2)nc1 (stereo not given) | 7.3 (≈ 3.16 µg/mL) | –
CC(C)(C)c1ccc(-n2ncc3c2CCCC3NC(=O)c2ccno2)cc1 (stereo not given) | 124 (≈ 45.2 µg/mL) | –
Cc1nonc1C(=O)NC1CCCc2c1cnn2-c1ccc(OC(F)(F)F)cc1 (stereo not given) | 1.9 (≈ 0.774 µg/mL) | CLint scaled [1]: 54 mL/min/kg; AUC [3]: 53.5 µM·h; Cmax [4]: 9.5 µM; CLhep predicted [5]: 23 mL/min/kg; Tmax [6]: 30 min; pIC50 [7]: < 3.89; half-life [8]: 102 min; Ratio IC50 [9]: >67.4
Cc1nc2cc(C(=O)NC3CCCc4c3cnn4-c3ccc(OC(F)(F)F)cc3)ccc2s1 (stereo not given) | > 128 | –
Cc1nonc1C(=O)Nc1ccc(-n2ncc3c2CCCC3NC(=O)c2nonc2C)cc1 (stereo not given) | 44.9 (≈ 20.1 µg/mL) | –
Cc1cc(C)cc(-n2ncc3c2CCCC3NC(=O)c2ccc3nonc3c2)c1 (stereo not given) | > 128 | –
CC(C)(C)c1ccc(-n2ncc3c2CCCC3NC(=O)c2cnccn2)cc1 (stereo not given) | 57.7 (≈ 21.7 µg/mL) | –
Cc1nonc1C(=O)NC1CCCc2c1cnn2-c1ccc(F)cc1 (stereo not given) | 30.7 (≈ 10.5 µg/mL) | –
Cc1nonc1C(=O)NC1CCCc2c1nnn2-c1ccc(C(C)(C)C)cc1 (stereo not given) | 7.7 (≈ 2.93 µg/mL) | –
Cc1nonc1CNC1CCCc2c1cnn2-c1ccc(C(C)(C)C)cc1 (stereo not given) | 38.6 (≈ 14.1 µg/mL) | –
COc1ccc(-n2ncc3c2CCCC3NC(=O)c2nonc2C)cc1 (stereo not given) | > 128 | –
Cc1nonc1C(=O)NC1CCCc2c1cnn2-c1ccc(C(F)(F)F)cc1 (stereo not given) | 1.9 (≈ 0.744 µg/mL) | pIC50 [7]: < 3.89; Ratio IC50 [9]: >67.4
Cc1cc(C)cc(-n2ncc3c(NC(=O)c4nonc4C)cccc32)c1 | 117 (≈ 40.6 µg/mL) | –
CC(C)(C)c1ccc(-n2ncc3c2CCCC3NC(=O)c2ncccc2O)cc1 (stereo not given) | 26.9 (≈ 10.5 µg/mL) | –

SMILES | MIC [2] [µM] | also measured
Cc1cc(C)cc(-n2ncc3c(NC(=O)c4ccc5c(c4)no[n+]5[O-])cccc32)c1 | 0.7 (≈ 0.28 µg/mL) | pIC50 [7]: 4.79; Ratio IC50 [9]: 23
Cc1cc(C)cc(-n2ncc3c2CCCC3NC(=O)c2nonc2C)c1 (stereo not given) | > 128 | –
Cc1nocc1C(=O)NC1CCCc2c1cnn2-c1ccc(OC(F)(F)F)cc1 (stereo not given) | 48.9 (≈ 19.9 µg/mL) | –
CC(C)(C)c1ccc(-n2ncc3c2CCCC3NC(=O)c2ccc3c(c2)no[n+]3[O-])cc1 (stereo not given) | 1 (≈ 0.431 µg/mL) | pIC50 [7]: 4.54; Ratio IC50 [9]: 29
Cc1nonc1C(=O)NC1CCCc2c1cnn2-c1ccc([N+](=O)[O-])cc1 (stereo not given) | > 128 | –
Cc1nonc1C(=O)NC1CCCc2c1cnn2-c1ccc(Br)cc1 (stereo not given) | 64.6 (≈ 26 µg/mL) | –
Cc1nonc1C(=O)NC1CCCc2c1cnn2-c1ccc(N)cc1 (stereo not given) | > 128 | –
CSCCC(=O)NC1CCCc2c1cnn2-c1ccc(OC(F)(F)F)cc1 (stereo not given) | 88.3 (≈ 35.3 µg/mL) | –
CC(C)(C)c1ccc(-n2ncc3c(NC(=O)c4ccc5c(c4)no[n+]5[O-])cccc32)cc1 | 0.4 (≈ 0.171 µg/mL) | pIC50 [7]: 5.74; Ratio IC50 [9]: 4.5
Cc1nonc1C(=O)NC1CCCc2c1cnn2-c1ccc(C(F)(F)F)cn1 (stereo not given) | > 128 | –
Cc1nonc1C(=O)NC1CCCc2c1cnn2-c1ccccc1C(F)(F)F (stereo not given) | > 128 | –
Cc1cc(C)cc(-n2ncc3c2CCCC3NC(=O)c2ccc3c(c2)no[n+]3[O-])c1 (stereo not given) | 1.9 (≈ 0.767 µg/mL) | –
Cc1nonc1C(=O)NC1CCCc2c1cnn2-c1cccc(C(F)(F)F)c1 (stereo not given) | 15.4 (≈ 6.03 µg/mL) | –
CSCC[C@H](N)C(=O)NC1CCCc2c1cnn2-c1ccc(C(C)(C)C)cc1 (stereo not given in full) | 4.8 (≈ 1.92 µg/mL) | –
CC(C)(C)c1ccc(-n2ncc3c2CCCC3NC(=O)c2ccc3nonc3c2)cc1 (stereo not given) | > 128 | –
Cc1nonc1C(=O)NC1CCCc2c1cnn2-c1ccc(NC(C)C)cc1 (stereo not given) | > 128 | –
CO[C@H]1/C=C/O[C@@]2(C)Oc3c(C)c(O)c4c(O)c(c(/C=N/N5CCN(C)CC5)c(O)c4c3C2=O)NC(=O)/C(C)=C\C=C\[C@H](C)[C@H](O)[C@@H](C)[C@@H](O)[C@@H](C)[C@H](OC(C)=O)[C@@H]1C [RIFAMPIN] | 0.06 (≈ 0.0494 µg/mL) | Ratio IC50 [9]: 2033
